Source: ChEMBL document CHEMBL4311965, “Antimicrobial activity of amphipathic α,α-disubstituted β-amino amide derivatives against ESBL - CARBA producing multi-resistant bacteria; effect of halogenation, lipophilicity and cationic character” (Eur J Med Chem, 2019)

Columns and labels:
[1] = Drug metabolism in Sprague-Dawley rat liver microsomes assessed as CYP450-mediated N-(2-aminoethyl)-2-(aminomethyl)-2-[(3,5-bis(trifluoromethyl)phenyl)methyl]-3-(4-hydroxy-3,5-bis(trifluoromethyl)phenyl)propanamide formation incubated up to 3 hrs in presence of NADPH regenerating system by RP-HPLC-MS analysis; type: ADME
Method in brief: (§1)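 Substrate at 1 µL of 100 µM aqueous stock in 100 mM potassium phosphate, pH 7.4, with NADPH regenerating system. Pooled male Sprague–Dawley rat liver microsomes (20 mg/mL stock) added, then incubated at 37 °C. Sampled at 0–180 min and quenched with cold methanol containing propranolol internal standard. Analysed by RP-HPLC–HRMS in positive ESI mode. Metabolites confirmed by HCD MS2. Triplicate incubations.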

[2] = Drug metabolism in Sprague-Dawley rat liver microsomes assessed as CYP450-mediated N-(2-aminoethyl)-2-(aminomethyl)-2-[(4-fluoro-5,6-dihydroxy-5,6-dihydronaphthalen-1-yl)methyl]-3-(4-fluoro-1-naphthyl)propanamide formation incubated up to 3 hrs in presence of NADPH regenerating system by RP-HPLC-MS analysis; type: ADME; method in brief: as §1

| SMILES | Drug metabolism [1] | Drug metabolism [2] |
| --- | --- | --- |
| NCCNC(=O)C(CN)(Cc1cc(C(F)(F)F)cc(C(F)(F)F)c1)Cc1cc(C(F)(F)F)cc(C(F)(F)F)c1 | Metabolite_Notdetected |  |
| NCCNC(=O)C(CN)(Cc1ccc(F)c2ccccc12)Cc1ccc(F)c2ccccc12 |  | Metabolite_Detected |
